What was measured:
[1] = Toxicity against human HepG2A16 cells assessed as cell death at 450 ug/ml by MTT method; format: cell-based
Plasmodium falciparum = assay: Antiplasmodial activity growth inhibition of chloroquine-resistant Plasmodium falciparum BHz 26/86 after 72 hrs; format: functional, organism-based; conditions: BHz 26/86, 72 h
Method in brief: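 Chloroquine-resistant Amazon isolate in continuous culture on human AB+ or A+ erythrocytes, RPMI 1640 + 10% human serum. Sorbitol-synchronized trophozoites at 1–2% parasitemia, 2.5% hematocrit. Compounds in 0.02% Tween 20, tested at 0.02 to 20 μM, 37°C. Growth inhibition versus drug-free control from blinded smear reading. IC50/IC90 by linear interpolation. Triplicate, three repeats.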

Row | SMILES | Activity [1] | IC50 (Plasmodium falciparum) | IC90 (Plasmodium falciparum)
1 | COc1cc2c(cc1OC)[C@@H](c1ccc3c(c1)OCO3)[C@@H](C)[C@H](C)C2=O | 30% | 0.26 µM | 3.35 µM
2 | COc1cc2c(cc1OC)[C@@H](c1ccc3c(c1)OCO3)[C@H](C)[C@H](C)C2=O | 30% | > 140 µM | > 140 µM
3 | COc1ccc([C@@H]2c3cc4c(cc3C(=O)[C@@H](C)[C@H]2C)OCO4)cc1OC | 30% | 8 µM | 19.7 µM
4 | COc1ccc([C@@H]2c3cc(OC)c(OC)cc3C(=O)[C@@H](C)[C@H]2C)cc1OC | 30% | 0.63 µM | 2.61 µM
5 | COc1ccc([C@@H]2c3cc(OC)c(OC)cc3C(=O)[C@H](C)[C@H]2C)cc1OC | 30% | 0.2 µM | 3 µM
6 | COc1ccc([C@@H]2c3cc(OC)c(OC)cc3C(=O)[C@@H](C)[C@@H]2C)cc1OC | 30% | 0.32 µM | 4.6 µM
7 | CCN(CC)CCCC(C)Nc1ccnc2cc(Cl)ccc12 (centres undefined) [CHLOROQUINE] |  |  | 0.7 µM

Reference: ChEMBL document CHEMBL1150789, “Antiplasmodial activity of aryltetralone lignans from Holostylis reniformis” (Antimicrob Agents Chemother, 2007)
